According to ChEMBL document CHEMBL4819003, “Optimization of novel oxidative DIMs as Nur77 modulators of the Nur77-Bcl-2 apoptotic pathway” (Eur J Med Chem, 2021):
The source made the active and inactive calls. No cut-off for these calls is given here.

How the values were obtained:
[1] = Cmax in female Sprague-Dawley rat at 0.5 mg/kg, iv measured for 36 hrs by LC-MS/MS analysis; type: ADME, organism-based; parameters: route intravenous, time 36 hrs, dose 0.5 mg/kg; conditions: in vivo
[2] = Half life in female Sprague-Dawley rat at 0.5 mg/kg, iv measured for 36 hrs by LC-MS/MS analysis; type: ADME, organism-based; conditions: in vivo
[3] = AUC (0 to t) in female Sprague-Dawley rat at 5 mg/kg, po measured for 36 hrs by LC-MS/MS analysis; type: ADME, organism-based; parameters: dose 5 mg/kg, time 36 hrs; conditions: in vivo
Summary of the method: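 Sprague-Dawley rats (200–220 g), three per sex per route, were dosed at 0.5 mg/kg IV or 5 mg/kg PO in DMSO/Tween-80/water (1:5:94). Heparinized blood was drawn from 5 min to 36 h after IV dosing and from 1 h to 36 h after oral dosing. Plasma was deproteinized with methanol (2% HCl) plus carbamazepine internal standard, measured by LC-MS/MS, and reported as mean ± SD.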

[4] = Volume of distribution at steady state in female Sprague-Dawley rat at 0.5 mg/kg, iv measured for 36 hrs by LC-MS/MS analysis; type: ADME, organism-based; conditions: in vivo
Summary of the method: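 Sprague-Dawley rats (200–220 g), three males and three females per route group. Dosed 5 mg/kg orally or 0.5 mg/kg IV as a solution in DMSO/T-80/H2O (1:5:94 by volume). Heparinized blood was drawn from 5 min to 36 h after IV and 1–36 h after oral dosing. Plasma was protein-precipitated with methanol (2% HCl) plus carbamazepine internal standard and assayed by LC-MS/MS. Parameters were taken from concentration-time data; n = 3 per sex, mean ± SD.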

[5] = MRT(0 to t) in female Sprague-Dawley rat at 5 mg/kg, po measured for 36 hrs by LC-MS/MS analysis; type: ADME, organism-based; conditions: in vivo
HCT-116 = assay: Induction of apoptosis in human HCT-116 cells assessed as PARP cleavage at 0.5 uM measured after 6 hrs by western blot assay relative to Di(1H-indol-3-yl)(4-(trifluoromethyl)phenyl)methylium methanesulfonate; type: functional
Summary of the method: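 HCT116 cells grown in RPMI-1640 with 10% FBS, exposed to 0.5 μM compound for 6 h. Lysates run on SDS-PAGE and blotted for PARP and cleaved PARP (primary antibodies 1:1000, ECL detection). The cleaved-PARP/PARP band intensity ratio was expressed relative to the reference compound set to 1. Mean ± SD, n = 3.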

[6] = Selectivity index, ratio of IC50 for human NCM460 cells to IC50 for human SW-620 cells
MDA-MB-231 = assay: Induction of apoptosis in human MDA-MB-231 cells assessed as PARP cleavage at 0.5 uM measured after 6 hrs by western blot assay; type: functional, cell-based
Summary of the method: (§1)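 Cells exposed to 0.5 µM for 6 h. Lysates resolved by SDS-PAGE and blotted to PVDF, blocked in 5% milk/TBST, probed with primary antibodies at 1:1000, ECL detection. Apoptosis scored as the densitometric ratio of cleaved PARP band to intact PARP band; mean ± SD, n = 3.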

MEF [7] = assay: Induction of apoptosis in wild type mouse MEF cells assessed as PARP cleavage at 0.5 uM measured after 6 hrs by western blot assay; type: functional, cell-based
Summary of the method: (§2)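 Wild-type, Nur77−/− or Bcl-2−/− mouse embryonic fibroblasts grown in DMEM with 10% FBS and treated with 0.5 µM for 6 h. PARP cleavage detected by western blot, primary antibodies at 1:1000, ECL.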

[8] = Half life in male/female Sprague-Dawley rat at 5 mg/kg, po measured for 36 hrs by LC-MS/MS analysis; type: ADME, organism-based; conditions: both, in vivo
SW-620 [9] = assay: Induction of apoptosis in human SW-620 cells assessed as PARP cleavage at 0.5 uM measured after 6 hrs by western blot assay; type: functional, cell-based; summary of the method: as §1
[10] = Selectivity index, ratio of IC50 for human NCM460 cells to IC50 for human HCT-116 cells; type: toxicity; conditions: NCM460 cells versus HCT-116 cells, read-out: Ratio IC50
[11] = Selectivity index, ratio of IC50 for human MCF-10A cells to IC50 for human MDA-MB-231 cells; type: toxicity; conditions: MCF-10A cells versus MDA-MB-231 cells, read-out: Ratio IC50
MEF [12] = assay: Induction of apoptosis in mouse MEF cells lacking Nur77 assessed as PARP cleavage at 0.5 uM measured after 6 hrs by western blot assay; type: functional, cell-based; summary of the method: as §2
[13] = Tmax in male/female Sprague-Dawley rat at 5 mg/kg, po measured for 36 hrs by LC-MS/MS analysis; type: ADME, organism-based; conditions: both, in vivo
Summary of the method: (§3)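 Sprague-Dawley rats (200–220 g), four per route group (2 male, 2 female), given 0.5 mg/kg IV or 5 mg/kg orally in DMSO/T-80/H2O (1:5:94). Heparinized blood was sampled at 5 min–36 h after IV and at 0.5, 1, 3, 4, 6, 8, 10, 12, 24 and 36 h after oral dosing. Plasma was methanol (2% HCl)-precipitated with carbamazepine internal standard and quantified by LC-MS/MS. Parameters reported as mean ± SD.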

[14] = biological target: T1, Nuclear receptor subfamily 4immunitygroup A member 1 (Homo sapiens, UniProt P22736); assay: Modulation of GFP-Nur77-LBD (unknown origin) transfected in human HEK293T cells co-transfected with Flag-tagged Bcl2 assessed as interaction of Nur77 with Bcl2 in mitochondria at 0.5 uM measured after 2 hrs by confocal microscopy; conditions: filed as modulator
T1 sequence (P22736 whole entry, the tested form may be a part): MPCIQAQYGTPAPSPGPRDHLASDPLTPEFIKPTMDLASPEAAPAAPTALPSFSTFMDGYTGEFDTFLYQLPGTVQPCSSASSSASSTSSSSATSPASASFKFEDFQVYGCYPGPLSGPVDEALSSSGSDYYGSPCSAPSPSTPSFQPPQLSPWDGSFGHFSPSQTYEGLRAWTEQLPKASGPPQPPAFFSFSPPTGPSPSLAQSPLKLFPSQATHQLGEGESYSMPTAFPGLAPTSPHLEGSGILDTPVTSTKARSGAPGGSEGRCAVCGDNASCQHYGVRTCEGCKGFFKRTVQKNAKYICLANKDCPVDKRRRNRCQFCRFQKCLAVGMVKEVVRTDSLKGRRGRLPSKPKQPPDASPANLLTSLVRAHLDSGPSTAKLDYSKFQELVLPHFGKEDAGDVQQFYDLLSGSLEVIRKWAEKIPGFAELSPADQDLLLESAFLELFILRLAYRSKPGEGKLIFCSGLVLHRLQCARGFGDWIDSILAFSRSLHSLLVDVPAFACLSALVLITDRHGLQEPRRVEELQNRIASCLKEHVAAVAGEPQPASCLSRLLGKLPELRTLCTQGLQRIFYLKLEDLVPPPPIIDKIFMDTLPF
Summary of the method: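 HEK293T cells were lipofectamine-cotransfected with Flag-Bcl-2 and GFP-Nur77 or GFP-Nur77-LBD, then given 0.5 μM compound for 2 h. Cells were fixed in 4% paraformaldehyde, permeabilised with 0.1% Triton X-100, blocked in 1% BSA and stained with anti-Flag plus DAPI. Mitochondrial colocalisation with Bcl-2 was read by confocal microscopy.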

[15] = Oral bioavailability in male/female Sprague-Dawley rat at 5 mg/kg measured for 36 hrs by LC-MS/MS analysis; type: ADME, organism-based; conditions: both, in vivo; summary of the method: as §3
SW-620 [16] = assay: Induction of apoptosis in human SW-620 cells assessed as viable cells at 0.5 uM measured after 6 hrs by Annexin V-FITC/PI staining based flow cytometry method (reference value: 98.37%); type: functional; conditions: read-out: Activity
Summary of the method: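 Cells seeded at 1×10^6 per well and treated with 0.5 µM for 6 h. Floating and adherent cells pooled, stained with Annexin V-FITC for 10 min and propidium iodide for 5 min, then analysed immediately by flow cytometry in FITC and PC5.5 channels. Mean ± SD, n = 3.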

[17] = biological target: T1, Nuclear receptor subfamily 4immunitygroup A member 1; assay: Modulation of Myc-Nur77-LBD (unknown origin) transfected in human HEK293T cells assessed as induction of Myc-Nur77 mitochondrial targeting by measuring increase in Myc-Nur77 accumulation in mitochondria at 0.5 uM measured after 2 hrs by Mito-tracker dye based confocal microscopy method; conditions: filed as modulator
Summary of the method: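 HEK293T cells transfected with Myc-Nur77-LBD were given 0.5 μM compound for 2 h, stained with Mito-Tracker and immunostained. Nur77 mitochondrial localisation was visualised by confocal microscopy.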

[18] = MRT(0 to t) in male/female Sprague-Dawley rat at 5 mg/kg, po measured for 36 hrs by LC-MS/MS analysis; type: ADME, organism-based; conditions: both, in vivo; summary of the method: as §3

Row | Cmax [1] [ng/mL] | half-life [2] [h] | AUC(0-t) at 36 h [3] [ng·h/mL] | Vdss [4] [L/kg] | MRT last at 36 h [5] [h] | half-life [8] [h] | Tmax [13] [h] | Activity [14] | bioavailability [15] [%] | Activity [17] | MRT last at 36 h [18] [h] | SMILES | fold change (FC) (HCT-116) | Ratio IC50 [6] | Activity (MDA-MB-231) | Activity (MEF [7]) | Activity (SW-620 [9]) | selectivity ratio [10] | selectivity ratio [11] | Activity (MEF [12]) | viability at 0.5 µM (SW-620 [16]) [%]
1 | 1640 | 5.91 | 3950 | 2.38 | 14.5 |  |  |  |  |  |  | CS(=O)(=O)[O-].FC(F)(F)c1ccc([C+](c2c[nH]c3ccccc23)c2c[nH]c3ccccc23)cc1 |  |  |  |  |  |  |  |  | 
2 |  |  |  |  |  | 4.49 | 3 | Active | 14.6 | Active | 9.59 | CS(=O)(=O)[O-].Cn1cc([C+](c2ccc(C(F)(F)F)cc2)c2c[nH]c3ccccc23)c2ccccc21 | 13.54 | 50 | Active | Active | Active | 50 | 40 | inactive | 7.08
